For orientation: GI50 means the concentration giving 50% growth inhibition. High values mean lower sensitivity of the cells, low ones greater sensitivity of the cells. As a reminder, the pIC50 is the negative decadic logarithm of the IC50, by convention in mol/L. The low end stands for a large IC50, the high end for a small IC50.

Data on twelve compounds can be found in ChEMBL document CHEMBL1155808, “Antitumor activity of bis-indole derivatives” (J Med Chem, 2008).

Assay [1] has as its system B1647. As to the kind of experiment: Antiproliferative activity against human B1647 cells after 48 hrs by MTT assay. It is filed as functional, cell-based. Background: Tetrazolium assays rely on reduction of a dye to a coloured formazan, in cell work by metabolically active cells.
Assay [2] can be described thus: Cytotoxicity against human colon cancer cells. It is filed as functional. As to conditions: Cancer cell lines; for CC50: read-out: pLC50 (the source's name) (converted); for TGI: read-out: pTGI (converted). The essentials: (§1)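 NCI 60-cell-line human tumour screen, with subpanels for leukemia, melanoma, lung, colon, kidney, ovary, breast, prostate and CNS. Compounds were dissolved in DMSO and tested at five ten-fold dilutions, highest 10^-4 M (10^-3 M for some). Endpoints were GI50, TGI and LC50, reported as negative log molar. Some compounds were assayed once, others two or three times.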

Assay [3] is described as follows: Cytotoxicity against human melanoma cells. It is filed as functional. To be noted: Melanoma cell; for CC50: read-out: pLC50 (the source's name) (converted); for TGI: read-out: pTGI (converted).
Assay [4] in a line: Cytotoxicity against human central nervous system cancer cells. It is filed as functional. As to conditions: Cancer cell lines; for CC50: read-out: pLC50 (the source's name) (converted); for TGI: read-out: pTGI (converted). The essentials: as §1
A short description of assay [5]: Cytotoxicity against human ovarian cancer cells. To be noted: Cancer cell lines; for CC50: read-out: pLC50 (the source's name) (converted); for TGI: read-out: pTGI (converted). It is filed as functional.
Assay [6] in a line: Cytotoxicity against human Non-small cell lung carcinoma cells. It is filed as functional. As to conditions: for CC50: read-out: pLC50 (the source's name) (converted); for TGI: read-out: pTGI (converted). In short, it runs like this: as §1
Assay [7] in a line: Cytotoxicity against human prostate cancer cells. As to conditions: Cancer cell lines; for CC50: read-out: pLC50 (the source's name) (converted); for TGI: read-out: pTGI (converted). It is filed as functional. The essentials: as §1
Assay [8] is described as follows: Inhibition of plasma membrane electron transport pathway in mitochondrial gene-knockout human HL60p'0 cells by WST1 reduction assay. In short, it runs like this:
(§2)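 Cells at 10^5 per well in 0.1 ml pretreated 30 min with compound in DMSO (<0.1% final), then WST-1/mPMS added (final 500 µM and 20 µM); WST-1 reduction followed in real time at 450 nm; averages ± S.E.M. of four independent experiments.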

Assay [9] relates to Mo7e. As to the kind of experiment: Antiproliferative activity against human Mo7e cells after 48 hrs by MTT assay. It is filed as functional, cell-based.
A short description of assay [10]: Inhibition of plasma membrane electron transport pathway in human HL60 cells by WST1 reduction assay. As to conditions: HL-60. It is filed as cell-based. The essentials: as §2
A short description of assay [11]: Cytotoxicity against human breast cancer cells. It is filed as functional. As to conditions: Cancer cell lines; for TGI: read-out: pTGI (converted); for CC50: read-out: pLC50 (the source's name) (converted). The essentials: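 MTT cytotoxicity assay in breast cancer cell lines; proliferation expressed as percent growth inhibition relative to vehicle-treated control cells; IC50 reported.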

A short description of assay [12]: Cytotoxicity against human renal cancer cells. As to conditions: Cancer cell lines; for CC50: read-out: pLC50 (the source's name) (converted); for TGI: read-out: pTGI (converted). It is filed as functional. The essentials: as §1
The nature of assay [13]: Cytotoxicity against human leukemia cells. To be noted: Leukemia cell; for CC50: read-out: pLC50 (the source's name) (converted); for TGI: read-out: pTGI (converted). It is filed as functional. The essentials: as §1
Assay [14] concerns HEL. As to the kind of experiment: Antiproliferative activity against human HEL cells after 48 hrs by MTT assay. It is filed as functional, cell-based.

pIC50: −log10 of the molar value. Where a name gives a salt, the structure may show the parent alone. Active and inactive are the calls of the source. The rule behind the calls is not given here. A value given as a limit tells only on which side of the number the result lay.

Regarding `COc1cc2c(cc1C)NC(=O)/C2=C/c1cccc(/C=C2/C(=O)Nc3cc(C)c(OC)cc32)n1`, the result in assay [1], in [9] and in [14] was Active. Further, the GI50 is 49 µM in assay [2]; 79.4 µM in [3]; 89.1 µM in [4]; 89.1 µM in [5]; 83.2 µM in [6]; 33.9 µM in [7]. Also, the GI50 in assay [11] is 74.1 µM; in assay [12] it was 52.5 µM; in assay [13] it was 4.37 µM. Moreover, the pIC50 in assay [8] and in assay [10] was less than 3.93 throughout. Also, the TGI in [11] is 93.3 µM; in assay [13] it was 60.3 µM. Also, the CC50 in [13] is 91.2 µM.
As for `CC[C@]1(O)C[C@H]2CN(CCc3c([nH]c4ccccc34)[C@@](C(=O)OC)(c3cc4c(cc3OC)N(C=O)[C@H]3[C@@](O)(C(=O)OC)[C@H](OC(C)=O)[C@]5(CC)C=CCN6CC[C@]43[C@@H]65)C2)C1` [VINCRISTINE SULFATE], the GI50 is 0.1 µM in [2]; 0.158 µM in assay [3]; 0.126 µM in [4]; 0.316 µM in assay [5]; 0.251 µM in assay [6]; 0.126 µM in assay [7]. In addition, the GI50 in assay [11] is 0.316 µM; in assay [12] it was 0.316 µM; in assay [13], 0.1 µM. The CC50 was 79.4 µM in assay [2]; 200 µM in assay [4]; 316 µM in assay [5]; 316 µM in [7]; 316 µM in [11]; 251 µM in [12]. The CC50 in [13] was 631 µM.
As to `O=C1Nc2ccc(F)cc2/C1=C\c1cccc(/C=C2/C(=O)Nc3ccc(F)cc32)n1`, the outcome in assay [1], in assay [9] and in [14] was Active. The GI50 in assay [2] was 2.14 µM; in [3], 2.04 µM; in [4] it was 3.8 µM; in assay [5], 4.17 µM; in [6] it was 7.24 µM; in assay [7] it was 3.47 µM. In addition, the GI50 in [11] is 2.95 µM; in assay [12] it was 4.17 µM; in [13] it was 1.17 µM. Moreover, the CC50 in [2] was 39.8 µM; in assay [3] it was 36.3 µM; in [4] it was 53.7 µM; in [5], 81.3 µM; in assay [6], 79.4 µM; in [7] it was 74.1 µM. Moreover, the CC50 was 50.1 µM in [11] and 51.3 µM in assay [12]. For the same compound, the TGI in assay [2] is 5.37 µM; in assay [3], 4.9 µM; in assay [4], 11.5 µM; in assay [6], 26.3 µM; in [7] it was 12.3 µM; in assay [11], 14.5 µM. Besides, the TGI in [12] was 12.9 µM; in [13], 7.76 µM. The pIC50 in assay [8] and in [10] was less than 3.93 throughout.
Turning to `O=C(O)CCC(=O)c1ccc2c(c1)/C(=C\c1cccc(/C=C3/C(=O)Nc4ccc(C(=O)CCC(=O)O)cc43)n1)C(=O)N2`, in [4], it took 30.2 µM to inhibit growth by half (GI50) and the TGI was 61.7 µM. The GI50 in assay [13] was 15.5 µM.
As for `O=C1Nc2ccccc2/C1=c1/[nH]c(=O)/c(=C2/C(=O)Nc3ccccc32)[nH]c1=O`, the GI50 in assay [4] was 74.1 µM; in assay [5], 97.7 µM; in [6], 85.1 µM; in assay [11] it was 85.1 µM; in [12], 83.2 µM.
For `O=C1Nc2cc(Cl)ccc2/C1=C\c1cccc(/C=C2/C(=O)Nc3cc(Cl)ccc32)n1`, the outcome in assay [1], in [9] and in assay [14] was Active. The GI50 was 1.74 µM in [2]; 1.78 µM in [3]; 2.24 µM in [4]; 3.02 µM in assay [5]; 3.72 µM in [6]; 3.39 µM in [7]. The GI50 in [11] is 2.29 µM; in assay [12], 1.07 µM; in [13], 1.45 µM. The CC50 in assay [2] is 25.1 µM; in assay [3], 21.4 µM; in assay [4], 36.3 µM; in assay [5] it was 63.1 µM; in [6], 57.5 µM; in [7], 70.8 µM. The values for the CC50 in assay [11], in assay [12] and in [13] were 52.5 µM, 20 µM and 95.5 µM, respectively. For the same compound, the TGI in [2] was 4.9 µM; in [3], 6.17 µM; in assay [4], 7.76 µM; in [5], 19.5 µM; in assay [6] it was 14.8 µM; in assay [7] it was 40.7 µM. The TGI was 13.5 µM in assay [11], 3.31 µM in [12] and 8.13 µM in assay [13]. Moreover, the pIC50 in assay [8] and in [10] was less than 3.93 each time.
With `O=C1Nc2ccc(Br)cc2/C1=C\c1cccc(/C=C2/C(=O)Nc3ccc(Br)cc32)n1`, the GI50 was 10.5 µM in [2]; 10 µM in assay [3]; 3.72 µM in assay [4]; 9.77 µM in [5]; 11 µM in assay [6]; 6.46 µM in assay [7]. Further, the GI50 in [11] was 6.17 µM; in assay [12] it was 7.94 µM. The CC50 in assay [2] is 52.5 µM; in assay [3] it was 52.5 µM; in assay [4], 40.7 µM; in assay [5] it was 58.9 µM; in [6], 63.1 µM; in assay [7] it was 55 µM. Further, the CC50 in [11] is 53.7 µM; in assay [12], 51.3 µM. Further, the TGI in assay [2] was 24.5 µM; in [3], 23.4 µM; in [4], 14.1 µM; in [5], 25.7 µM; in assay [6], 28.2 µM; in assay [7], 20.9 µM. Also, the TGI is 18.2 µM in [11] and 21.9 µM in assay [12].
As for `COc1ccc2[nH]cc(/C=c3\[nH]c(=O)/c(=C/c4c[nH]c5ccc(OC)cc45)[nH]c3=O)c2c1`, the GI50 is 72.4 µM in assay [3], 89.1 µM in [5] and 79.4 µM in assay [11].
On to `O=C1Nc2ccccc2/C1=C\c1cccc(/C=C2/C(=O)Nc3ccccc32)n1`, for which the GI50 was 0.282 µM in [2]; 0.302 µM in assay [3]; 0.575 µM in [4]; 0.589 µM in assay [5]; 0.813 µM in assay [6]; 0.631 µM in assay [7]. The results for the GI50 in [11] and in [13] were 0.49 µM and 0.234 µM, respectively. Also, the CC50 in assay [2] was 6.46 µM; in assay [3], 4.68 µM; in assay [4], 7.08 µM; in assay [5] it was 6.61 µM; in assay [6] it was 22.4 µM; in assay [7], 24.5 µM. Also, the figures for the CC50 in assay [11] and in assay [12] were 57.5 µM and 5.37 µM, respectively. Also, the TGI in assay [2] was 0.776 µM; in assay [3] it was 0.933 µM; in [4], 1.82 µM; in assay [5], 1.78 µM; in assay [6], 3.16 µM; in assay [7], 2.69 µM. In addition, the TGI in [12] was 1.62 µM; in assay [13], 1.95 µM.
For the compound `COc1ccc2c(c1)/C(=C\c1cccc(/C=C3/C(=O)N(C)c4ccc(OC)cc43)n1)C(=O)N2C`, the GI50 in [2] is 1.45 µM; in assay [3] it was 1.05 µM; in assay [4], 3.24 µM; in [5], 2.57 µM; in assay [6] it was 2.45 µM; in [7], 2.09 µM. Besides, the GI50 in assay [11] was 1.62 µM; in assay [12] it was 1.51 µM; in assay [13] it was 38 µM. Moreover, the CC50 is 11.7 µM in [2]; 8.91 µM in [3]; 74.1 µM in assay [6]; 63.1 µM in [11]; 20.9 µM in [12]. The TGI in assay [2] was 3.39 µM; in assay [3], 3.8 µM; in [4], 14.8 µM; in [6] it was 19.1 µM; in [12] it was 5.25 µM.
Take `Cc1cc2c(cc1O)/C(=C\c1cccc(/C=C3/C(=O)Nc4cc(C)c(O)cc43)n1)C(=O)N2`: the outcome in [1], in [9] and in assay [14] was Active. For the same compound, the GI50 in assay [2] was 72.4 µM; in [3] it was 87.1 µM; in assay [5], 75.9 µM; in [6] it was 85.1 µM; in assay [7], 66.1 µM; in assay [11], 70.8 µM. Also, the GI50 in [12] is 67.6 µM; in assay [13] it was 27.5 µM. The pIC50 in assay [8] and in assay [10] was less than 3.93 in each case. In assay [11], the TGI is 87.1 µM.
For the compound `O=C1Nc2ccc(S(=O)(=O)O)cc2/C1=C\c1cccc(/C=C2/C(=O)Nc3ccc(S(=O)(=O)O)cc32)n1`, the GI50 in [3] is 95.5 µM; in [12], 85.1 µM; in assay [13], 93.3 µM.
